Assay results taken from the M2OR odorant receptor database.
Where a chain is given by its changes, count along the chain named.

Columns and labels:
Settings in all cases: stereoisomer not certain
Or10j5 (Mus musculus) = molecular target: T1, Or10j5 (Mus musculus) (UniProt Q62007)
T1 sequence (whole entry): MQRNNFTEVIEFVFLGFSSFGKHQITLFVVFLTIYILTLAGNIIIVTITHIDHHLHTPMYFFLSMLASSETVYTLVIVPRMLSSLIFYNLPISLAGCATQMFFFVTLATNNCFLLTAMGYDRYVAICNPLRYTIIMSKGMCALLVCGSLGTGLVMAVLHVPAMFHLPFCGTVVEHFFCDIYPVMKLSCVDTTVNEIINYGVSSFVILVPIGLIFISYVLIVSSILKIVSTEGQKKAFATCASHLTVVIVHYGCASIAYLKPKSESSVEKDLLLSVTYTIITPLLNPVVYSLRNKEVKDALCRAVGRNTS
Method in brief: (§1)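 Transient luciferase assays in mammalian cell lines were common, though methods varied by source. The values come from published papers and their supplementary material, with extra details from the original authors when needed. Responsive refers to a measured signal the original authors judged statistically different from baseline, and non-responsive (inactive) to the remainder.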

OR9A4 (Homo sapiens) = molecular target: T2, OR9A4 (Homo sapiens) (UniProt Q8NGU2)
T2 sequence (whole entry): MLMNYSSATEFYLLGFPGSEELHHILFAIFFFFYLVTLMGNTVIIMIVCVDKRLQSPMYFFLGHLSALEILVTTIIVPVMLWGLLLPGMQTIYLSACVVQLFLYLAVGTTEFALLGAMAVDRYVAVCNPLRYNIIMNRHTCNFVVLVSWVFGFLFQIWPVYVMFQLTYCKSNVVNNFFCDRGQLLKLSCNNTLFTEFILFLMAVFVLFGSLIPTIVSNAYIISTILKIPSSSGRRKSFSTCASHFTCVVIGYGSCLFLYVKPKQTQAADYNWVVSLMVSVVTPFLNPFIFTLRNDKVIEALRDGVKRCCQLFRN
Method in brief: as §1

OR9G1 (Homo sapiens) = molecular target: T3, OR9G1 (Homo sapiens) (UniProt Q8NH87)
T3 sequence (whole entry): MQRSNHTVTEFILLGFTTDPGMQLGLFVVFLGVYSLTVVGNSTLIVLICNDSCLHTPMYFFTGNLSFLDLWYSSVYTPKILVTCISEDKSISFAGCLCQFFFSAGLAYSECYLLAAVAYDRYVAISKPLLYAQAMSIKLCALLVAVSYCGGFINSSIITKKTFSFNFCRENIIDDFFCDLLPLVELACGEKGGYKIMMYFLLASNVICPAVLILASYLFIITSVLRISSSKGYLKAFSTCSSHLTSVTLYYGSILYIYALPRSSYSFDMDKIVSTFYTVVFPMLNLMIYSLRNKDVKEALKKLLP
Method in brief: as §1

OR9G4 (Homo sapiens) = molecular target: T4, OR9G4 (Homo sapiens) (UniProt Q8NGQ1)
T4 sequence (whole entry): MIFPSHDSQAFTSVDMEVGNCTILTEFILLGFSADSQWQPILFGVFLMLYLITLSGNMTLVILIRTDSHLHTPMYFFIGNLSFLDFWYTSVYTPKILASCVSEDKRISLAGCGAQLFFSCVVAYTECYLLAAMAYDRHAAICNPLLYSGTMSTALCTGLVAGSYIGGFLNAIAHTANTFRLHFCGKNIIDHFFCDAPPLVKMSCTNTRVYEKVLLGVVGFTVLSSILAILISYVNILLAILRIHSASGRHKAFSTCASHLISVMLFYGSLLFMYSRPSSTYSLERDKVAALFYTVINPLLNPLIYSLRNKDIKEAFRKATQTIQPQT
Method in brief: as §1

OR9G4 H6Y N206D V222A = tested on: T5, OR9G4 H6Y N206D V222A
T5 sequence (whole entry): T4 sequence (whole entry) with H6Y, N206D, V222A
Method in brief: as §1

OR9G4 N206D V222A = tested on: T6, OR9G4 N206D V222A
T6 sequence (whole entry): T4 sequence (whole entry) with N206D, V222A
Method in brief: as §1

OR9G9 = tested on: T7, OR9G9
T7 sequence (whole entry): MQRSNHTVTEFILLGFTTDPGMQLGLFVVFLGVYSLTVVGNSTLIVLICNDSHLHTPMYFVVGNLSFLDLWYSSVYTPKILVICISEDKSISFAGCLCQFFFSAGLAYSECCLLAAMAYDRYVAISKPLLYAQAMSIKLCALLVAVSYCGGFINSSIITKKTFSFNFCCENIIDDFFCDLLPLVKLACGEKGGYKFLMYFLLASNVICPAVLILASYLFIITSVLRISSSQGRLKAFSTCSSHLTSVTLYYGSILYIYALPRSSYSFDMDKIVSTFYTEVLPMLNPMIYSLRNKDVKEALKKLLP
Method in brief: as §1

OR9I1 (Homo sapiens) = molecular target: T8, OR9I1 (Homo sapiens) (UniProt Q8NGQ6)
T8 sequence (whole entry): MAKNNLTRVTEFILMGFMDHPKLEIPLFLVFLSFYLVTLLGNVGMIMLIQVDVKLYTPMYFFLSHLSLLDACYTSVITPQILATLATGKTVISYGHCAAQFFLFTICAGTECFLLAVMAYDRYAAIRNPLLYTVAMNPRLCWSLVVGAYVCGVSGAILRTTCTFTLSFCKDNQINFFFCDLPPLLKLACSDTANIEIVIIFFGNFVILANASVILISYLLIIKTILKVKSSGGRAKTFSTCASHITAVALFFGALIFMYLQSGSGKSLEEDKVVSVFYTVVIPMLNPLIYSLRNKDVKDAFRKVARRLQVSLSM
Method in brief: as §1

OR9K2 (Homo sapiens) = molecular target: T9, OR9K2 (Homo sapiens) (UniProt Q8NGE7)
T9 sequence (whole entry): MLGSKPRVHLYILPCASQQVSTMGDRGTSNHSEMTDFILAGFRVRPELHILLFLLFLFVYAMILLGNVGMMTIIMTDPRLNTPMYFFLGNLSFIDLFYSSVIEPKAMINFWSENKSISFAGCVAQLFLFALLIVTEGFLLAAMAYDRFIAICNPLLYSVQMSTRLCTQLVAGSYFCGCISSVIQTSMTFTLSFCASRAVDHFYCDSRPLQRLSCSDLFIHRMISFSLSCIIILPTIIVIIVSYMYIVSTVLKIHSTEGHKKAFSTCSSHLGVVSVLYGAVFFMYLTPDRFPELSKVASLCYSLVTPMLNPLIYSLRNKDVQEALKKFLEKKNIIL
Method in brief: as §1

OR9K2 R207H = tested on: T10, OR9K2 R207H
T10 sequence (whole entry): T9 sequence (whole entry) with R207H
Method in brief: as §1

OR9Q1 (Homo sapiens) = molecular target: T11, OR9Q1 (Homo sapiens) (UniProt Q8NGQ5)
T11 sequence (whole entry): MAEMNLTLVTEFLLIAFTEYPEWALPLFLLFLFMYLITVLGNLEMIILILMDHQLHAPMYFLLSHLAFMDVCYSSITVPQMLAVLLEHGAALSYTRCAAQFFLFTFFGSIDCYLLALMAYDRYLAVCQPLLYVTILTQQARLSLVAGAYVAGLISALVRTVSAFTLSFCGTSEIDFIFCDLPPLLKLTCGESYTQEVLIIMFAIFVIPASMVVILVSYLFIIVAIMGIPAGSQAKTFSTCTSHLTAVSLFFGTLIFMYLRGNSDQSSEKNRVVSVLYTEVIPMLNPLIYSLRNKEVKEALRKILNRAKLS
Method in brief: as §1

OR9Q1 A83T = tested on: T12, OR9Q1 A83T
T12 sequence (whole entry): T11 sequence (whole entry) with A83T
Method in brief: as §1

OR9Q2 (Homo sapiens) = molecular target: T13, OR9Q2 (Homo sapiens) (UniProt Q8NGE9)
T13 sequence (whole entry): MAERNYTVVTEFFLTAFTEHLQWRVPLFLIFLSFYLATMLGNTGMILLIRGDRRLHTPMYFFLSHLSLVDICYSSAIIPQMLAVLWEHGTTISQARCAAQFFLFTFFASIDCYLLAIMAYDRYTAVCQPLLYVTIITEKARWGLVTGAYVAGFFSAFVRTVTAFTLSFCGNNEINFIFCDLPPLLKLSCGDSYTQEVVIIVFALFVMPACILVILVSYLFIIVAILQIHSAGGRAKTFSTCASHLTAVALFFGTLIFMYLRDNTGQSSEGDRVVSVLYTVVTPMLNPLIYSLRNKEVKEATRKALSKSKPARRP
Method in brief: as §1

OR9Q2 C179R = tested on: T14, OR9Q2 C179R
T14 sequence (whole entry): T13 sequence (whole entry) with C179R
Method in brief: as §1

Or5k16 (Mus musculus) = molecular target: T15, Or5k16 (Mus musculus) (UniProt Q7TS48)
T15 sequence (whole entry): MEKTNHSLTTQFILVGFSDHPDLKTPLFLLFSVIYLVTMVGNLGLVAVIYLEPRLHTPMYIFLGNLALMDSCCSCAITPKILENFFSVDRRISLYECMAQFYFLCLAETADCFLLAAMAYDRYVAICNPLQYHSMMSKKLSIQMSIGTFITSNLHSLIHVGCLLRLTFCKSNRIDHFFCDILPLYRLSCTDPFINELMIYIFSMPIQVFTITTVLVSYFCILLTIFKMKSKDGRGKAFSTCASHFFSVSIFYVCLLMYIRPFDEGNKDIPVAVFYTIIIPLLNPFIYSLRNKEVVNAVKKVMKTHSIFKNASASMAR
Method in brief: as §1

Or1m1 (Mus musculus) = molecular target: T16, Or1m1 (Mus musculus) (UniProt Q8VFM9)
T16 sequence (whole entry): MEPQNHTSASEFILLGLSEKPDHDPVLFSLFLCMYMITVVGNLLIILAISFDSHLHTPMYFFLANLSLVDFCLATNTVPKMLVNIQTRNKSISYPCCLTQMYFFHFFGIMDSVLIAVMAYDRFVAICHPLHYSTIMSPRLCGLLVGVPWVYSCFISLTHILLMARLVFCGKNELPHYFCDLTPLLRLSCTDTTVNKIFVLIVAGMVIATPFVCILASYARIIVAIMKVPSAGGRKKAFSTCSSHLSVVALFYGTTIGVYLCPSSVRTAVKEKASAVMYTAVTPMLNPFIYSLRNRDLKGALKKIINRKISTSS
Method in brief: as §1

Or5ar1 (Mus musculus) = molecular target: T17, Or5ar1 (Mus musculus) (UniProt Q8VGS3)
T17 sequence (whole entry): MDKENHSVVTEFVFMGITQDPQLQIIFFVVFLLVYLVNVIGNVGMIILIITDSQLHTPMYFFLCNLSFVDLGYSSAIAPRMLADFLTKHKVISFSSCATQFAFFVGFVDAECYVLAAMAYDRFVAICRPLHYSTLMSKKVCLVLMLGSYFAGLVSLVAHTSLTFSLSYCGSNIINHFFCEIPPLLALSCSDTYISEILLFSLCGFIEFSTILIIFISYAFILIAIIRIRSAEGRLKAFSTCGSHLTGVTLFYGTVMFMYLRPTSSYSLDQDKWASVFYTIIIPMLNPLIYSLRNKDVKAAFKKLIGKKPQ
Method in brief: as §1

Or2c1 (Mus musculus) = molecular target: T18, Or2c1 (Mus musculus) (UniProt P23275)
T18 sequence (whole entry): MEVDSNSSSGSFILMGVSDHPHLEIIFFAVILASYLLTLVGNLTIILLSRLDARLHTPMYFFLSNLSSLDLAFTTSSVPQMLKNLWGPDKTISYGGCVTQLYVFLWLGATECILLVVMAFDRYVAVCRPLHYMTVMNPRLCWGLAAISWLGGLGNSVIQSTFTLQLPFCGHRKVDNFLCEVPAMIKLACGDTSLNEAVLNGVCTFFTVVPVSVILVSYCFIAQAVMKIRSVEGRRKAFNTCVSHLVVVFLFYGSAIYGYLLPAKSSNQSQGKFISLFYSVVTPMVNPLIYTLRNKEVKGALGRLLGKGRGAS
Method in brief: as §1

Measured: odorant receptor agonist call

CCCCCCCCCCCC(=O)O
inactive: Or10j5 (Mus musculus)

CC1=NC(C)C(C)S1 (centres undefined)
active: Or5k16 (Mus musculus)
not listed: Or10j5 (Mus musculus) | Or1m1 (Mus musculus) | Or5ar1 (Mus musculus) | Or2c1 (Mus musculus)
inactive: all other assays above

O=C([O-])CCCCCCCC(=O)[O-].[H+].[H+]
inactive: Or10j5 (Mus musculus) | Or1m1 (Mus musculus) | Or5ar1 (Mus musculus)

O=C(O)CCCCBr
inactive: Or10j5 (Mus musculus)

O=C(O)CCCCCCCCCCCBr
inactive: Or10j5 (Mus musculus)

CCCCC(=O)O
inactive: Or10j5 (Mus musculus) | Or1m1 (Mus musculus) | Or2c1 (Mus musculus) | Or5ar1 (Mus musculus)

CCCCCCCCCC(=O)[O-].[H+]
active: Or2c1 (Mus musculus)
inactive: Or10j5 (Mus musculus) | Or1m1 (Mus musculus) | Or5ar1 (Mus musculus)

CCCC(S)CCOC(C)=O (centres undefined)
not listed: Or10j5 (Mus musculus) | Or5k16 (Mus musculus) | Or1m1 (Mus musculus) | Or5ar1 (Mus musculus) | Or2c1 (Mus musculus)
inactive: all other assays above

CC1=C(O)C(=O)C(C)O1 (centres undefined)
not listed: Or10j5 (Mus musculus) | Or5k16 (Mus musculus) | Or1m1 (Mus musculus) | Or5ar1 (Mus musculus) | Or2c1 (Mus musculus)
inactive: all other assays above
